Article PMC10723041 (Science (New York, N.Y.), 2021)
Like-named read-outs stand apart in the source and are kept apart here.

Key:
[1] = molecular target: P. aeruginosa CSE (PaCSE) (Pseudomonas aeruginosa, UniProt Q9I6A0); experiment: H2S production enzymatic assay, PaCSE; type: biochemical; details: for inhibition of bCSEs (PaCSE): at considerably higher concentrations than for hCSE
S. aureus CSE (SaCSE) = S. aureus CSE (SaCSE) (Staphylococcus aureus, UniProt X5E0F1); experiment: H2S production enzymatic assay, SaCSE; type: biochemical; details: for inhibition of bCSEs (SaCSE): at considerably higher concentrations than for hCSE
SaCSE = SaCSE (Staphylococcus aureus, UniProt X5E0F1); experiment: Microscale Thermophoresis; type: binding
[2] = tested on: S. aureus RN4220 (MSSA) and USA300 (MRSA); experiment: Antibiotic potentiation; type: cell-based
S. aureus Newman = experiment: S. aureus sepsis; type: in vivo, Swiss Webster mice; details: NL1 or Gm alone
S. aureus USA300 = experiment: Persister viability under antibiotic challenge; type: cell-based; details: wt cells, ciprofloxacin 10 µg/ml challenge
[3] = Chronic exposure in animal model; type: in vivo; details: stringent animal model
[4] = tested on: P. aeruginosa PA14 and PAO1; experiment: Antibiotic potentiation; type: cell-based
P. aeruginosa PA14 [5] = experiment: Persister viability under antibiotic challenge; type: cell-based; details: wt cells, ciprofloxacin 10 µg/ml challenge
Summary of the method: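 Exponentially growing P. aeruginosa PA14 cultures were challenged with ciprofloxacin at 10 µg/ml. The viable cell fraction was followed over time as a killing curve, and the curve tail was taken as the persister population. Data are mean ± SE, n=3.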

P. aeruginosa PA14 [6] = experiment: Pyocyanin redox state in stationary phase culture; type: cell-based; details: well-aerated PA14; NL1 180 µM for 18 h
Summary of the method: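 Stationary-phase P. aeruginosa PA14 cultures (OD600 ~1.5) were well aerated and treated with test compound at 180 µM for 18 h. Pyocyanin redox state was judged visually by culture colour: blue/green for oxidized, light yellow for reduced. Comparators were untreated wt and a cbs/cse(−) mutant.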

[7] = tested on: different types of human cells; experiment: Toxicity to human cells; type: cell-based; details: various assays
P. aeruginosa PA14 [8] = experiment: P. aeruginosa intranasal lung infection model; type: in vivo, Swiss Webster mice; details: for lung bacterial burden, single agent: NL1 or Gm administered separately, lungs collected 5h after infection
SaCSE H339A mutant = molecular target: T1, SaCSE H339A mutant (Staphylococcus aureus, UniProt X5E0F1, H339A); experiment: H2S generating activity of SaCSE H339A mutant; type: biochemical, S. aureus; details: for IC50: read-out: IC50 for SaCSE H339A mutant, mean ± SE, n=2
T1 sequence (X5E0F1 1-380 H339A): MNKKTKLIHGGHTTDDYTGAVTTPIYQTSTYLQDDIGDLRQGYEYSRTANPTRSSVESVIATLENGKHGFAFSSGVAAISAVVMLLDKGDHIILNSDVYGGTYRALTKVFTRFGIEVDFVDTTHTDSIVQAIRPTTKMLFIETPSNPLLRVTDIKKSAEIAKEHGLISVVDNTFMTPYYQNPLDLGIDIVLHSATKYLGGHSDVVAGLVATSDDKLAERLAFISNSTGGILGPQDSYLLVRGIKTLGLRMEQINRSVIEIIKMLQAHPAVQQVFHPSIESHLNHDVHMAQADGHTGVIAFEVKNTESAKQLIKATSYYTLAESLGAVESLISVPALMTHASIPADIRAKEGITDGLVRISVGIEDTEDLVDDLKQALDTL

persisters = experiment: Persister assay with H2S donor; type: cell-based
[9] = to approximately the same extent as genetic inactivation of bCSE

Compound: NCCO/C=C/[C@H](N)C(=O)O [AVG, L-aminoethoxyvinylglycine]
- inhibition of bCSEs (PaCSE) [1]: capable of inhibiting bCSEs
- inhibition of bCSEs (SaCSE) (S. aureus CSE (SaCSE)): capable of inhibiting bCSEs

Compound: NOCC(=O)O [AOAA, aminooxyacetic acid]
- inhibition of bCSEs (PaCSE) [1]: capable of inhibiting bCSEs
- inhibition of bCSEs (SaCSE) (S. aureus CSE (SaCSE)): capable of inhibiting bCSEs

Compound: O=C(O)CNC(=O)Cn1c(C(F)(F)F)cc2ccc(Br)cc21 [NL1F3]
- apparent KD for SaCSE (MST) (SaCSE): failed
- IC50 (S. aureus CSE (SaCSE)): > 200 µM

Compound: O=C(O)CNC(=O)Cn1ccc2ccc(Br)cc21 [NL1]
- Kd (SaCSE): ~0.4 µM
- sensitization of bCSE-deficient S. aureus RN4220 to Gm ([2]; cse mutant): failed to sensitize
- sensitization of wild type S. aureus RN4220 to Gm [2, 9]: enhanced the killing effect of Gm
- survival, single agent (S. aureus Newman): neither NL1 nor Gm alone increased survival
- effect on persisters, S. aureus USA300 (S. aureus USA300): eliminated approximately the same amount of persisters as did genetic inactivation of cse/cbs
- adverse effects of chronic exposure [3]: No adverse effects
- sensitization of bCSE-deficient P. aeruginosa PA14 to Gm ([4]; cse mutant): failed to sensitize
- sensitization of wild type P. aeruginosa PA14 to Gm [4, 9]: enhanced the killing effect of Gm
- aqueous solubility relative to NL3 (Aqueous solubility): higher aqueous solubility than NL3
- effect on persisters, P. aeruginosa PA14 (P. aeruginosa PA14 [5]): eliminated approximately the same amount of persisters as did genetic inactivation of cse/cbs
- culture coloration (pyocyanin redox state) (P. aeruginosa PA14 [6]): green-blue coloration characteristic of the oxidized pyocyanin
- non-toxic concentration in human cells [7]: at least 25 × of its minimal potentiator concentration
- lung bacterial burden, combination with Gm (P. aeruginosa PA14 [8]; NL1 60 mg/kg together with Gm 2 mg/kg subcutaneous, 30 min after infection, lungs 5h after infection): markedly decreased
- lung bacterial burden, single agent (P. aeruginosa PA14 [8]): did not change significantly

Compound: O=C(O)c1cc(Cn2ccc3ccc(-c4cc5cccc(Cl)c5s4)cc32)[nH]n1 [NL3]
- IC50 (SaCSE H339A mutant): 1.7 ± 0.1 µM
- IC50 ([1]; read-out: IC50 for PaCSE, L-cysteine at 100 μM): 1.2 µM
- IC50 (S. aureus CSE (SaCSE); read-out: IC50 for SaCSE, L-cysteine at 100 μM): 0.7 µM

Compound: gentamycin [Gm, reference compound]
- survival, single agent (S. aureus Newman): neither NL1 nor Gm alone increased survival
- lung bacterial burden, single agent (P. aeruginosa PA14 [8]): did not change significantly

Compound: C=CCSSSCC=C [DATS, diallyl trisulfide]
- effect of H2S donor on anti-persister effect of NL1 (persisters): prevented the anti-persister effect of NL1

Compound: NO [HA, hydroxylamine]
- inhibition of bCSEs (PaCSE) [1]: capable of inhibiting bCSEs
- inhibition of bCSEs (SaCSE) (S. aureus CSE (SaCSE)): capable of inhibiting bCSEs

Compound: [Na+].[SH-] [NaHS, reference compound]
- effect of exogenous sulfide on Gm potentiation by NL1, S. aureus RN4220 [2]: largely suppressed Gm potentiation
- effect of exogenous sulfide on Gm potentiation by NL1, P. aeruginosa PA14 [4]: largely suppressed Gm potentiation

Compound: Cc1oc(Cn2ccc3ccc(Br)cc32)cc1C(=O)O [NL2]
- reduction of inhibition in H339A mutant versus wt SaCSE (SaCSE H339A mutant): ~ 70 fold
- IC50 (SaCSE H339A mutant): 154 ± 94.8 µM
- aqueous solubility relative to NL3 (Aqueous solubility): higher aqueous solubility than NL3
